# KCNK9 block = blocks the human KCNK9 two-pore domain potassium channel. Q9NPC2. HEK293 KCNK9, FluxOR thallium flux fluorescence; hits give low values. B-score at 10 µM. actives 1.2% (n = 310,000);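 active = ratio B-score over 3 SD below the library mean, with starting fluorescence within 5 SD of its mean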;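 also: negative B-score means less thallium flux so channel inhibition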
# Target sequence (Q9NPC2 whole entry, looked up, the tested form may be a part): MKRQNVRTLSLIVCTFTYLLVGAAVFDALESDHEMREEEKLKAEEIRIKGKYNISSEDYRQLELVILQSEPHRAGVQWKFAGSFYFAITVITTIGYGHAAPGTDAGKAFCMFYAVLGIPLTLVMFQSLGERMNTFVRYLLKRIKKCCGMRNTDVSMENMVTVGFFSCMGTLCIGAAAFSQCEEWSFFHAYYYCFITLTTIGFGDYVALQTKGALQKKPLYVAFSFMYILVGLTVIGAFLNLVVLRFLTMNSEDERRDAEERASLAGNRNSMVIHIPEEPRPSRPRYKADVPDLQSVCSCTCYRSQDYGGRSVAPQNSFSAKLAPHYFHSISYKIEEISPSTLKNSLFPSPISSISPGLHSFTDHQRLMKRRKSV
# KCNK3 block = human KCNK3 channel inhibition, primary screen | AID 602410 | CHO-KCNK3 thallium flux, FluxOR fluorescence; hits give low values | B-score at 10 µM | actives 0.84% (n = 340,000);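 active = B-score under library mean minus 4 SD, starting fluorescence ratio at most library mean plus 5 SD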;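 also: more negative B-score means stronger inhibition of thallium flux through KCNK3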
# KCNQ1 inh = blocks the human KCNQ1 potassium channel; actives 1.3% (n = 310,000); CHO-K1 KCNQ1, FluxOR thallium flux fluorescence; hits give high values; P51787; B-score at 10 µM;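 active = compounds whose thallium flux B-score, printed positive for inhibition, exceeds three library SD while starting fluorescence stays within three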;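 also: channel opened by potassium depolarization with thallium stimulus after 20 min compound exposure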
# Kir21 block = Kir2.1 (mouse) channel inhibition. actives 0.85% (n = 310,000). P35561. HEK293-Kir2.1, FluxOR thallium flux fluorescence; hits give low values. B-score at 10 µM;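 active = fluorescence ratio B-score at or below minus 3 SD of library scores, with starting-brightness B-score within 2 SD, cut at about -4.2 in these data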;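 also: channel flux triggered by added potassium and thallium sulfate stimulus; B-score of peak minus minimum fluorescence over baseline after thallium stimulus; more negative B-score means stronger Kir2.1 block with less thallium influx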
# hERG rescue = hERG (human) protection from proarrhythmic block; AID 1511; activation (rescue from dofetilide block), less the hit threshold, % at 10 µM; CHO-hERG, FluxOR thallium flux, dofetilide IC70 present; actives 0.51% (n = 310,000); Q12809;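 active = activation above the mean of controls blocked by dofetilide plus 5 SD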;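 also: thallium influx through hERG after potassium depolarization seen as dye fluorescence rise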
# KCNQ1 pot = potentiates or activates the human KCNQ1 potassium channel; B-score at 10 µM; CHO-K1 KCNQ1, thallium flux FluxOR fluorescence; hits give high values; actives 0.35% (n = 310,000); AID 2648;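 active = fluorescence ratio B-score, a plate-corrected score, at least three library SD, with initial intensity B-score within 5 SD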
#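 assay system = KCNQ1-transfected CHO-K1 cells | medium = assay buffer with matched DMSO | probe or stimulus = depolarizing K+/Tl+ stimulus, K2SO4 and Tl2SO4 each 12.5 mM in 5x stock | dosing = single dose | incubation = dye 90 min, compound 20 min, room temperature | detection = kinetic FluxOR fluorescence, 10 s baseline plus 110 s post-stimulus | evaluation = ratio B score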
# Active calls of the source: *; i = inactive; / = not tested or not shown. In the library only some 3.7% were active in any assay of this set; here they are far more common.
SMILES,KCNK9 block,KCNK3 block,KCNQ1 inh,Kir21 block,hERG rescue,KCNQ1 pot
CCN1CCN(Cc2ccc(NC(=O)c3cc(NC(=O)C(=O)c4c[nH]c5ccccc45)cc(OC)c3)cc2C(F)(F)F)CC1,i,i,i,0.24,-41,i
Cc1cc(C)nc(SSc2nc(C)cc(C)n2)n1,i,i,i,0.03,5.6*,i
O=C(NC(=S)Nc1nc2c(s1)CCCC2)c1ccc(C(=O)c2ccccc2)cc1,i,i,i,1.9,14*,9*
CCOC(=O)c1ccccc1-n1nnnc1C,i,i,i,0.25,-7,i
CC(C)c1ccc(NC(=O)COc2ccc(F)cc2C(=O)c2cnn(-c3ccccc3)c2)cc1,i,i,i,-0.44,-10,i
Cc1cccc(-c2nnc(-c3ccc4ccccc4c3)o2)c1,/,-9.2*,/,/,/,/
COc1cccc(CNc2ccc(S(N)(=O)=O)cc2)c1OCc1ccccc1F,i,i,i,-5.1*,-11,i
O=C(NC(=S)Nc1nc(-c2ccccc2)cs1)c1ccco1,i,i,i,-0.15,25*,30*
O=C(COC(=O)c1ccc2c(c1)OCCO2)Nc1ccc(F)cc1,/,i,/,/,/,/
COC(=O)C(C(=O)Nc1nc2ccccc2s1)C1CCCC1 (centres undefined),i,i,i,1.4,-12,i
O=C(NC(=S)Nc1ccccc1N1CCCC1)c1ccccc1Br,i,i,i,0.52,14*,16*
CCOC(=O)C(C)On1c(-c2ccc(Cl)cc2)nc2ccc([N+](=O)[O-])cc21 (centres undefined),i,i,9*,0.57,-2,i
Cc1onc(-c2c(Cl)cccc2Cl)c1NC(=O)NC1CCSC1 (centres undefined),i,i,i,-0.36,-4,i
CC1(C)C2CC[C@]3(C)C(CC=C4[C@@H]5C[C@@](C)(CO)[C@@H](O)C[C@]5(C(=O)O)CC[C@]43C)[C@@]2(C)CC[C@@H]1O (some centres undefined),i,/,i,0.01,-13,i
CCCC(=O)n1nc(-c2cccnc2)nc1NCc1ccccc1,i,i,i,-0.24,-6,i
COc1ccc(-c2c(-c3cc(OC)cc(OC)c3)n(C)c3ccc(-c4ccc(S(N)(=O)=O)cc4)cc23)cc1,/,i,/,/,/,/
O=C(COC(=O)CCNS(=O)(=O)c1ccc2c(c1)OCCO2)NC1CCCc2ccccc21 (centres undefined),i,i,i,-0.04,5.3*,i
CCCCC(C(=O)NC1CCCC1)N(Cc1ccccc1)C(=O)c1snc(C(N)=O)c1N (centres undefined),i,i,10*,1.2,-12,i
CCOC(=O)c1cc(-c2ccccc2)sc1NC(=O)C(C)(C)C,i,i,i,-0.63,-6,i
C/C(=N\NC(=O)c1ccc(-c2ccccc2)cc1)C1C(=O)c2ccccc2C1=O,i,i,7*,0.71,-24,i
CCC1CCCCN1S(=O)(=O)c1ccc(-n2cnnn2)c(C)c1 (centres undefined),i,i,i,0.04,-3,i
O=C(NCCN1CCOCC1)c1cn(-c2ccccc2)nc1-c1cccs1,i,i,i,2.4,-14,i
COc1ccc(N(C(=O)c2snc(C(N)=O)c2N)C(C(=O)NC2CCCCC2)c2ccc(C)o2)c(OC)c1 (centres undefined),i,i,6*,0.75,-9,i
CN1c2ccccc2C(=O)NC1c1ccc([N+](=O)[O-])s1 (centres undefined),i,i,i,-0.48,-8,i
Cc1ccc(S(=O)(=O)/N=C2/NC(=O)/C(=C/c3cc([N+](=O)[O-])ccc3O)S2)cc1,i,i,i,-1.7,-10,i
SMILES,KCNK9 block,KCNK3 block,KCNQ1 inh,Kir21 block,hERG rescue,KCNQ1 pot
COc1cccc(-c2cc(C(=O)NC3CCCCC3)no2)c1,i,i,i,-1.1,-4,i
CCc1nnc(NC(=O)CCC(=O)NCc2ccccc2Cl)s1,i,i,i,-0.02,-3,i
CCN(CC(=O)NCc1ccc(Cl)cc1)C(=O)CSc1ccc(F)cc1,i,i,i,-4.5*,-11,i
Cc1cc(Cl)ccc1OCC(=O)Nc1ccccc1C(=O)N1CCOCC1,i,i,i,-4.5*,-12,i
COC(=O)c1cc(-c2ccc(S(=O)(=O)N3CCCC(C)C3)cc2)c(C(F)(F)F)s1 (centres undefined),i,i,6*,0.42,-12,i
O=C(NCC1CCCO1)c1ccc(CSCc2cccc(F)c2)o1 (centres undefined),i,i,i,2.4,-12,i
O=S(=O)(Nc1ccc2c(c1)OCO2)c1ccc(Cl)cc1F,/,i,/,/,/,/
[O-][n+]1c2c(c3c4non(O)c4ccc31)CCCC2,i,i,6*,-4.7,-20,i
c1ccc(C[C@H]2CN=C(Nc3ccccc3)N2CCCC2CCCC2)cc1,i,i,i,-5.6*,-20,i
COC(=O)c1ccccc1NC(=S)N(Cc1ccc2c(c1)OCO2)Cc1cc2cc(C)ccc2[nH]c1=O,i,i,i,1.3,-9,i
Cc1ccc(CN2CCN(C(=O)CC(C)C)CC2)cc1,i,i,i,-0.72,-9,i
C#CCCOC(=O)N1C2=NC(C(=O)OC)=C(C(=O)OC)[C@@H]3N(C)c4ccccc4[C@]23C[C@H]1C(=O)OC,i,i,i,0.31,-9,i
COC(=O)C1=C(C)N(Cc2ccccc2)C(=NCCCCO)N[C@H]1CCc1ccccc1,i,i,i,-5.1*,-13,i
COc1ccc(/C=C(\C#N)C(=O)OCC(=O)Nc2ccc(C(C)(C)C)cc2)cc1,i,i,7*,0.41,-14,i
COc1ccc(CN(C)CC(O)COc2ccc(C(=O)c3ccccc3)cc2)c(OC)c1OC (centres undefined),i,i,i,-4.3*,-10,i
COC(=O)c1cc2sccc2n1Cc1nc(-c2ccc(OC)cc2)oc1C,i,i,i,0.37,-12,i
Cc1ccc(/C=N\NC(=O)CNC(=O)C23CC4CC(CC(C4)C2)C3)o1,i,i,i,0.22,-11,i
CC(Oc1ccc(Cl)cc1)C(=O)N1CCCc2ccccc21 (centres undefined),i,i,i,-5.7*,-7,i
Cc1cccc2c1-c1sc(C(=O)Nc3cccnc3)cc1CO2,-7.2*,i,i,0.6,-11,i

# Bioassay records from PubChem.
